Experimental data from ChEMBL document CHEMBL1144911, “Synthesis and biological evaluation of 5-substituted derivatives of the potent antiherpes agent (north)-methanocarbathymine” (J Med Chem, 2003).

Columns and labels:
[1] = (§1) Inhibition constant against HSV-1 TK; format: functional, herpes simplex virus
How it was run: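 Purified HSV-1 TK converts [methyl-³H]thymidine to its monophosphate in 50 mM Tris pH 7.5, 5 mM MgCl₂, 5 mM ATP, 2.5 mg/mL BSA under initial-velocity conditions. Three inhibitor concentrations are used, and apparent Ki is taken from Lineweaver–Burk double-reciprocal plots. Six independent assays.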

[2] = species: Homo sapiens; assay: Inhibitory concentration required to reduce HSV-2 induced cytopathogenic effect in human skin fibroblast; format: functional, organism-based
[3] = system: Human alphaherpesvirus 2; assay: Inhibitory concentration required to reduce HSV-2 induced cytopathogenic effect (CPE) by 50 % in HFF cells; format: functional, organism-based; details: Human alphaherpesvirus 2, HFF
[4] = system: Human alphaherpesvirus 1; assay: Inhibitory concentration required to reduce HSV-1 induced cytopathogenic effect (CPE) by 50 % in HFF cells; format: functional, organism-based, herpes simplex virus; details: Human alphaherpesvirus 1, HFF
[5] = species: Homo sapiens; assay: Cytotoxic concentration that produces 50% growth inhibition of human skin fibroblast in CPE assay; format: functional
[6] = system: Human alphaherpesvirus 3; assay: Effective concentration against TK- Varicella-Zoster Virus (VZV) 07/1 strain; format: functional, organism-based
[7] = system: Human alphaherpesvirus 3; assay: Antiviral activity against OKA strain of thymidine kinase positive(TK+) Varicella-Zoster Virus (VZV); format: functional, organism-based
[8] = Catalytic rate constant was determined; format: ADME
[9] = system: Human alphaherpesvirus 3; assay: Minimum cytotoxic concentration that causes alterations of VZV infected Osteosarcoma cell morphology; format: functional
[10] = system: HFF; assay: Cytotoxic concentration for 50% inhibition of cell growth of HSV-1 infected HFF cells determined by CPE assay; format: functional; details: Homo sapiens
[11] = system: Human alphaherpesvirus 3; assay: Effective concentration against TK+ Varicella-Zoster Virus (VZV) OKA strain; format: functional, organism-based
[12] = system: Thymidine kinase (Herpes simplex virus type 1); assay: Catalytic turnover constant against HSV-1 thymidine kinase
[13] = Cytotoxic concentration that produces 50% inhibition of cell growth.; format: functional
[14] = system: Human alphaherpesvirus 3; assay: Effective concentration against TK+ Varicella-Zoster Virus (VZV)YS strain; format: functional, organism-based
[15] = system: Human alphaherpesvirus 3; assay: Cytotoxic concentration that causes growth inhibition of VZV infected Osteosarcoma cells; format: functional
[16] = system: Human alphaherpesvirus 3; assay: Antiviral activity against YS/R strain of thymidine kinase negative(TK-) Varicella-Zoster Virus (VZV); format: functional, organism-based
[17] = Minimum cytotoxic concentration that causes microscopically detectable alterations of cell morphology; format: functional
[18] = system: HFF; assay: Cytotoxic concentration for 50% inhibition of cell growth of HSV-2 infected HFF cells determined by CPE assay; format: functional; details: Homo sapiens
[19] = system: Human alphaherpesvirus 3; assay: Antiviral activity against YS strain of thymidine kinase positive(TK+) Varicella-Zoster Virus (VZV); format: functional, organism-based
[20] = species: Homo sapiens; assay: Inhibitory concentration required to reduce HSV-1 induced cytopathogenic effect (CPE) in human skin fibroblast; format: functional, organism-based
[21] = system: Human alphaherpesvirus 3; assay: Antiviral activity against 07/1 strain of thymidine kinase negative (TK-) Varicella-Zoster Virus (VZV); format: functional, organism-based
[22] = system: Human alphaherpesvirus 3; assay: Effective concentration against TK- Varicella-Zoster Virus (VZV) YS/R strain; format: functional, organism-based
[23] = system: HFF; assay: Cytotoxic concentration for 50% inhibition of cell growth of HSV-2 infected HFF cells determined by VPR assay; format: functional; details: Homo sapiens
How it was run: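 Run in virus-infected HFF cells within the plaque reduction assay set-up. […] The value was converted from μg/mL to μM.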

[24] = Cytotoxic concentration against non transfected osteosarcoma cells non transfected (MG-63-hTK1); format: functional
How it was run: (§2)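 Osteosarcoma lines (143B-TK⁻ with 0.1 mg/mL 5-BrdU selection; MG-63-hTK1; 143B-TK⁺-HSV1-WT with HAT) grown in MEM/10% FCS. Seeded at 2 × 10³ (143B lines) or 1.5 × 10³ (MG-63) cells/well, exposed to five concentrations over 0.5–500 μM for 4.5 days at 37 °C/5% CO₂. XTT added for 9 h, A450 (ref 750 nm) read against untreated wells. Three independent series in triplicate.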

[25] = Selectivity index calculated as CC50/EC50 in the study of cytopathogenic effect by HSV-1; format: functional
[26] = system: HFF; assay: Inhibitory concentration for HSV-2 plaque reduction (VPR) by 50% in HFF cells; format: functional, cell-based; details: Homo sapiens
[27] = species: Homo sapiens; assay: Inhibitory concentration required to reduce cowpox virus induced virus plaque reduction (VPR) in human skin fibroblast; format: functional, organism-based
[28] = system: HFF; assay: Inhibitory concentration to reduce vaccinia virus induced cytopathogenic effect by 50% in HFF cells; format: functional, cell-based; details: Homo sapiens
[29] = system: HFF; assay: Concentration to reduce vaccinia virus plaque reduction (VPR) by 50% in HFF cells; format: functional, cell-based; details: Homo sapiens
[30] = Cytotoxic concentration against osteosarcoma cells stably transfected with HSV-1 TK (143B-TK+-HSV-1-WT); format: functional; details: Human alphaherpesvirus 1; how it was run: as §2
[31] = Selectivity index calculated as CC50/EC50 in the study of cytopathogenic effect by vaccinia virus; format: functional
[32] = Selectivity index calculated as CC50/EC50 in the study of VPR assay of vaccinia virus; format: functional
[33] = species: Homo sapiens; assay: Inhibitory concentration required to reduce HSV-1 induced virus plaque reduction (VPR) in human skin fibroblast; format: functional, organism-based
[34] = Selectivity index calculated as CC50/EC50 in the VPR assay of HSV-1; format: functional
[35] = species: Homo sapiens; assay: Inhibitory concentration required to reduce cowpox virus induced cytopathogenic effect (CPE) in human skin fibroblast; format: functional, organism-based
[36] = system: HFF; assay: Inhibitory concentration to reduce Cowpox virus induced cytopathogenic effect by 50% in HFF cells; format: functional, cell-based; details: Homo sapiens
[37] = species: Homo sapiens; assay: Inhibitory concentration required to reduce vaccinia virus induced virus plaque reduction (VPR) in human skin fibroblast; format: functional, organism-based
[38] = species: Homo sapiens; assay: Inhibitory concentration required to reduce vaccinia virus induced cytopathogenic effect (CPE) in human skin fibroblast; format: functional, organism-based
[39] = system: HFF; assay: Cytotoxic concentration for 50% inhibition of cell growth of HSV-1 infected HFF cells determined by VPR assay; format: functional; details: Homo sapiens
[40] = as §1; format: functional, herpes simplex virus; remark: listed apart in the source
[41] = system: HFF; assay: Concentration to reduce Cowpox virus plaque reduction (VPR) by 50% in HFF cells; format: functional, cell-based; details: Homo sapiens
[42] = species: Homo sapiens; assay: Inhibitory concentration required to reduce HSV-2 induced virus plaque reduction (VPR) in human skin fibroblast; format: functional, organism-based
[43] = system: HFF; assay: Inhibitory concentration for HSV-1 plaque reduction (VPR) by 50% in HFF cells; format: functional, cell-based; details: Homo sapiens
[44] = species: Homo sapiens; assay: Cytotoxic concentration that produces 50% growth inhibition of human skin fibroblast in VPR assay; format: functional

Q: What does the source list for O=c1[nH]c(=O)n([C@H]2C[C@H](O)[C@]3(CO)C[C@H]23)cc1/C=C/Br?
A: Ki [1]: 62.9 µM; EC50 [2]: > 291 µM; EC50 [3]: > 291 µM; EC50 [4]: 6.41 µM; CC50 [5]: > 291 µM; EC50 [6]: > 5 µM; EC50 [7]: 0.005 µM; k cat [8]: 0.07 s⁻¹; MCC [9]: > 5 µM; CC50 [10]: > 291 µM; EC50 [11]: 0.005 µM; k cat [12]: 0.07 s⁻¹; CC50 [13]: > 200 µM; EC50 [14]: 0.007 µM; CC50 [15]: > 200 µM; EC50 [16]: > 5 µM; MCC [17]: > 5 µM; CC50 [18]: > 291 µM; EC50 [19]: 0.007 µM; EC50 [20]: 6.41 µM; EC50 [21]: > 5 µM; EC50 [22]: > 5 µM

Q: With O=c1[nH]c(=O)n([C@H]2C[C@H](O)[C@]3(CO)C[C@H]23)cc1Br as the compound, how does the CC50 [23] read?
A: > 315 µM

Q: And the CC50 [24]?
A: 330 µM

Q: What about the SI [25] of the same compound?
A: > 256

Q: And the EC50 [26]?
A: 0.378 µM

Q: And the EC50 [27]?
A: 10.7 µM

Q: And the EC50 [2]?
A: 2.2 µM

Q: And the EC50 [28]?
A: 2.01 µM

Q: What about the EC50 [3] of the same compound?
A: 2.2 µM

Q: And the EC50 [29]?
A: 8.19 µM

Q: What about the EC50 [4] of the same compound?
A: 1.23 µM

Q: What about the CC50 [5] of the same compound?
A: > 315 µM

Q: What about the EC50 [6] of the same compound?
A: > 20 µM

Q: What about the EC50 [7] of the same compound?
A: 0.2 µM

Q: What about the CC50 [30] of the same compound?
A: 150 µM

Q: And the k cat [8]?
A: 0.15 s⁻¹

Q: And the MCC [9]?
A: > 50 µM

Q: And the CC50 [10]?
A: > 315 µM

Q: What about the SI [31] of the same compound?
A: >156

Q: And the SI [32]?
A: >38

Q: And the EC50 [33]?
A: 0.095 µM

Q: And the EC50 [11]?
A: 0.2 µM

Q: And the SI [34]?
A: > 3320

Q: What about the EC50 [35] of the same compound?
A: 36.3 µM

Q: What about the k cat [12] of the same compound?
A: 0.15 s⁻¹

Q: What about the CC50 [13] of the same compound?
A: > 200 µM

Q: What about the EC50 [36] of the same compound?
A: 36.3 µM

Q: And the EC50 [37]?
A: 8.19 µM

Q: What about the EC50 [14] of the same compound?
A: 0.2 µM

Q: What about the EC50 [38] of the same compound?
A: 2.01 µM

Q: And the CC50 [15]?
A: > 200 µM

Q: What about the EC50 [16] of the same compound?
A: 4 µM

Q: And the CC50 [39]?
A: > 315 µM

Q: What about the MCC [17] of the same compound?
A: > 50 µM

Q: And the Ki [40]?
A: 69.8 µM

Q: What about the CC50 [18] of the same compound?
A: > 315 µM

Q: What about the EC50 [19] of the same compound?
A: 0.2 µM

Q: And the EC50 [41]?
A: 10.7 µM

Q: And the EC50 [42]?
A: 0.378 µM

Q: And the EC50 [43]?
A: 0.095 µM

Q: And the EC50 [20]?
A: 1.23 µM

Q: And the CC50 [44]?
A: > 315 µM

Q: What about the EC50 [21] of the same compound?
A: > 20 µM

Q: What about the EC50 [22] of the same compound?
A: 4 µM
